Here are results for 9 molecules from ChEMBL document CHEMBL3259704, “Second generation steroidal 4-aminoquinolines are potent, dual-target inhibitors of the botulinum neurotoxin serotype A metalloprotease and P. falciparum malaria” (J Med Chem, 2014).

Data set [1] has as its target Botulinum neurotoxin type A (Clostridium botulinum) (UniProt P0DPI0). Nature of the data set: Inhibition of Clostridium botulinum recombinant BoNT/A light chain using N-terminal acetylated, C-terminal aminated SNAP-25 (187-203) as substrate at 20 uM by reverse-phase HPLC analysis. The method, boiled down:
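Recombinant BoNT/A LC with SNAP-25 187–203 peptide substrate in 40 mM HEPES–0.05% Tween, pH 7.3, with 0.5 mg/mL BSA and 50 μM excess Zn, at 37 °C. Quenched with TFA; reverse-phase HPLC product/substrate peak areas give percent inhibition, run in duplicate.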

In data set [2] the target is Botulinum neurotoxin type A (Clostridium botulinum, UniProt P0DPI0). Nature of the data set: Inhibition of Clostridium botulinum recombinant BoNT/A light chain using N-terminal acetylated, C-terminal aminated SNAP-25 (187-203) as substrate by reverse-phase HPLC analysis. The procedure, abridged:
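Same HPLC LC cleavage assay (pH 7.3 HEPES/Tween, BSA, excess Zn, 37 °C). […] Ki comes from velocity versus substrate at several inhibitor levels, globally fit to a competitive model.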

The test system of data set [3] is Plasmodium falciparum. Nature of the data set: Antimalarial activity against CQ-resistant, MFQ-susceptible Plasmodium falciparum W2 clone Indochina 1 isolate assessed as inhibition of parasite proliferation by MSF assay. Type of data set: functional, organism-based. The procedure, abridged: (§1)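 SYBR Green I fluorescence (MSF) microtiter drug-sensitivity assay: malarial DNA content is the measure of in vitro parasite proliferation. Resistance index is the IC90 ratio of the resistant strain to D6.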

The test system of data set [4] is Plasmodium falciparum. Description: Antimalarial activity against CQ, MFQ-susceptible Plasmodium falciparum D6 clone Sierra 1/UNC isolate assessed as inhibition of parasite proliferation by MSF assay. It counts as functional, organism-based. The method, boiled down: as §1
For data set [5], the system named is Plasmodium falciparum. Nature of the data set: Antimalarial activity against CQ, MFQ-resistant Plasmodium falciparum TM91C235 clone Southeast asian isolate assessed as inhibition of parasite proliferation by MSF assay. Type of data set: functional, organism-based. The method, boiled down:
as §1

Data set [6] concerns Plasmodium falciparum. Nature of the data set: Resistance index, ratio of IC90 for CQ, MFQ-resistant Plasmodium falciparum TM91C235 clone Southeast asian isolate to IC90 for CQ, MFQ-susceptible Plasmodium falciparum D6 clone Sierra 1/UNC isolate. Type of data set: functional. The method, boiled down: as §1
Data set [7] has as its system Plasmodium falciparum. Nature of the data set: Resistance index, ratio of IC90 for CQ-resistant, MFQ-susceptible Plasmodium falciparum W2 clone Indochina 1 isolate to IC90 for CQ, MFQ-susceptible Plasmodium falciparum D6 clone Sierra 1/UNC isolate. It counts as functional. The method, boiled down: as §1
Data set [8] has as its system HepG2. Nature of the data set: Cytotoxicity against human HepG2 cells assessed as cell viability after 48 hrs by MTT assay. Type of data set: cell-based. To be noted: HepG2, 48 h. For orientation: Formazan colour is commonly taken as a measure of viable cells.
A short description of data set [9]: Selectivity index, ratio of IC50 for human HepG2 cells to IC50 for CQ-resistant, MFQ-susceptible Plasmodium falciparum W2 clone Indochina 1 isolate. It counts as toxicity, cell-based. As to conditions: read-out: Ratio IC50.
Data set [10] is described as follows: Selectivity index, ratio of IC50 for human HepG2 cells to IC50 for CQ, MFQ-susceptible Plasmodium falciparum D6 clone Sierra 1/UNC isolate. It counts as toxicity, cell-based. As to conditions: read-out: Ratio IC50.
The nature of data set [11]: Selectivity index, ratio of IC50 for human HepG2 cells to IC50 for CQ, MFQ-resistant Plasmodium falciparum TM91C235 clone Southeast asian isolate. It counts as toxicity, cell-based. As to conditions: read-out: Ratio IC50.
Data set [12] deals with Liver microsome. Nature of the data set: Half life in human liver microsomes. Type of data set: ADME. To be noted: microsomes.
The nature of data set [13]: (§2) Half life in mouse liver microsomes. Type of data set: ADME. As to conditions: liver microsomes. (In general: Liver microsomes are a subcellular fraction often used to study metabolism.)
For data set [14], the system named is PBMC. Description: Cytotoxicity against human PBMC assessed as inhibition of cell survival after 72 hrs. Type of data set: cell-based. The method, boiled down: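 PBMC from heparinized healthy-donor blood (Histopaque) in RPMI-1640 with 10% FCS and PHA stimulation, 200 000 cells/well, with compounds in DMSO, 72 h at 37 °C, 6% CO2.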
Data set [15] has as its system Liver. The data set is described as §2. It counts as ADME. As to conditions: microsomes.

Sequence of Botulinum neurotoxin type A (Clostridium botulinum) (P0DPI0 2-448 limits assumed): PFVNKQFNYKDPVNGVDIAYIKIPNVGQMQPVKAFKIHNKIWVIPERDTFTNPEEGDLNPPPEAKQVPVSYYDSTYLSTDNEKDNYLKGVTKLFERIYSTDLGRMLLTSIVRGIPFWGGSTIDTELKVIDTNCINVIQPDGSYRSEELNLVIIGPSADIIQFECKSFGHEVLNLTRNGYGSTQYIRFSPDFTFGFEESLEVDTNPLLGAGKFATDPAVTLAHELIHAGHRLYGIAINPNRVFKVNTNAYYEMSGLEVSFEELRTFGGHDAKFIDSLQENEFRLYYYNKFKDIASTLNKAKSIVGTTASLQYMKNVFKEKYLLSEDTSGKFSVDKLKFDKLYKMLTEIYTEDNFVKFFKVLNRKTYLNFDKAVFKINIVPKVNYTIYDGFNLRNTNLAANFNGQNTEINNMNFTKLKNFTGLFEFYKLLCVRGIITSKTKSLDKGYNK
Sequence of Botulinum neurotoxin type A (P0DPI0 2-448 limits assumed): as above

As for `CC(=O)O[C@H]1C[C@H]2[C@@H]([C@H](OC(C)=O)C[C@@H]3C[C@H](NS(C)(=O)=O)CC[C@@]32C)[C@@H]2CC[C@H]([C@H](C)CCCN(C)CCCNc3ccnc4cc(Cl)ccc34)[C@@]12C`, in data set [1], the inhibition (usually the drop in the measured response relative to a control, in per cent) amounted to 55.6%. The IC50 (commonly the concentration that inhibits the measured activity by half) in data set [2] is 8210 nM; in data set [3], 30.5 nM; in [4] it was 31.7 nM; in [5], 20.3 nM; in [8] it was 2830 nM. Also, the IC90 (commonly the point of the concentration-response curve where the effect stands at 90%) turned out to be 54.7 nM in [3], 55.9 nM in data set [4] and 28.6 nM in data set [5]. For the same molecule, the Ratio amounted to 0.51 in [6] and 0.98 in data set [7]. The selectivity ratio in data set [9] came out at 93; in data set [10], 89; in data set [11], 139. Moreover, the t1/2 in data set [12] stood at 11 min. Besides, the half-life – broadly, the time in which the quantity being followed falls by half – in data set [13] amounted to 60 min.

For `CC(=O)O[C@H]1C[C@H]2[C@@H]([C@H](OC(C)=O)C[C@@H]3CC(=O)CC[C@@]32C)[C@@H]2CC[C@H]([C@H](C)CCCNCCNc3ccnc4cc(Cl)ccc34)[C@@]12C`, the inhibition in data set [1] amounted to 67.1%. The IC50 in [2] is 5700 nM; in data set [3] it was 6.47 nM; in [4], 3.38 nM; in data set [5], 17.6 nM; in data set [8], 1930 nM; in data set [14] it was 52200 nM. For the same molecule, the IC90 in [3] came out at 14.1 nM; in [4], 4.56 nM; in [5] it was 36.8 nM. Moreover, the Ratio is given as 8.06 in data set [6] and 3.09 in data set [7]. The selectivity ratio in [9] worked out at 299; in data set [10], 571; in data set [11], 109. Moreover, the t1/2 in [12] was found to be 6 min; in [15], 13 min.

In the case of `CC(=O)O[C@H]1C[C@H]2[C@@H]([C@H](OC(C)=O)C[C@@H]3C[C@H](NS(C)(=O)=O)CC[C@@]32C)[C@@H]2CC[C@H]([C@H](C)CCCN(C)CCNc3ccnc4cc(Cl)ccc34)[C@@]12C`, the inhibition in data set [1] turned out to be 33.8%. Further, the IC50 in data set [2] amounted to 25000 nM; in data set [3], 12.1 nM; in data set [4], 5.35 nM; in [5], 6.59 nM; in data set [8] it was 14500 nM. In addition, the results for the 90% effect concentration (IC90) in data set [3], in data set [4] and in data set [5] were 16.8 nM, 10.2 nM and 12.6 nM, respectively. In addition, the figures for the Ratio in [6] and in data set [7] were 1.24 and 1.65, respectively. Further, the values for the selectivity ratio in [9], in [10] and in [11] were 1190, 2710 and 2200, respectively. The t1/2 in data set [12] is given as 14 min; in data set [15], 47 min.

On to `CC(=O)O[C@H]1C[C@H]2[C@@H]([C@H](OC(C)=O)C[C@@H]3C[C@H](N(C)C)CC[C@@]32C)[C@@H]2CC[C@H]([C@H](C)CCCNCCCNc3ccnc4cc(Cl)ccc34)[C@@]12C`, for which, in data set [1], the inhibition was 92.6%. In addition, the IC50 in data set [2] was 1340 nM; in data set [3], 36.1 nM; in [4], 101 nM; in data set [5], 88.7 nM; in data set [8], 13800 nM; in [14], 7840 nM. For the same molecule, the figures for the IC90 in data set [3], in data set [4] and in data set [5] were 81.1 nM, 139 nM and 165 nM, respectively. In addition, the results for the Ratio in data set [6] and in [7] were 1.19 and 0.58, respectively. The selectivity ratio stood at 382 in data set [9], 137 in data set [10] and 156 in data set [11].

For `CC(=O)O[C@H]1C[C@H]2[C@@H]([C@H](OC(C)=O)C[C@@H]3C[C@H](N(C)C)CC[C@@]32C)[C@@H]2CC[C@H]([C@H](C)CCCN(C)CCNc3ccnc4cc(Cl)ccc34)[C@@]12C`, the inhibition in data set [1] came out at 85.5%. In addition, the IC50 worked out at 2270 nM in data set [2]; 1.35 nM in data set [3]; 2.35 nM in data set [4]; 2.9 nM in data set [5]; 9210 nM in data set [8]; 2520 nM in [14]. Besides, the IC90 was found to be 1.35 nM in data set [3], 2.63 nM in data set [4] and 3.32 nM in data set [5]. The results for the Ratio in data set [6] and in data set [7] were 1.26 and 0.51, respectively. Moreover, the selectivity ratio is 6820 in [9], 3920 in data set [10] and 3180 in data set [11]. In [12], this molecule displayed a t1/2 of 27 min. The same molecule displayed a half-life in [13] of 60 min.

Turning to `CC(=O)O[C@H]1C[C@H]2[C@@H]([C@H](OC(C)=O)C[C@@H]3CC(=O)CC[C@@]32C)[C@@H]2CC[C@H]([C@H](C)CCCNCCCNc3ccnc4cc(Cl)ccc34)[C@@]12C`, the inhibition in [1] is 72.9%. In addition, the IC50 in [2] was 2320 nM; in data set [3] it was 6.89 nM; in data set [4], 6.12 nM; in data set [5], 9.19 nM; in [8], 1110 nM; in data set [14], 2610 nM. In addition, the IC90 in [3] is 12.1 nM; in data set [4], 10 nM; in [5] it was 18.1 nM. Further, the Ratio in [6] is reported as 1.81; in data set [7], 1.21. For the same molecule, the selectivity ratio in data set [9] amounted to 161; in data set [10] it was 182; in data set [11], 121. For the same molecule, the t1/2 in data set [12] is given as 14 min; in data set [15], 6 min.

For the molecule `CC(=O)O[C@H]1C[C@H]2[C@@H]([C@H](OC(C)=O)C[C@@H]3C[C@H](NS(C)(=O)=O)CC[C@@]32C)[C@@H]2CC[C@H]([C@H](C)CCCNCCCNc3ccnc4cc(Cl)ccc34)[C@@]12C`, in data set [1], the inhibition was 72.9%. Moreover, the IC50 in data set [2] turned out to be 3250 nM; in data set [3] it was 34.4 nM; in [4], 37.5 nM; in [5] it was 30.3 nM; in data set [8] it was 4460 nM. Also, the IC90 in [3] came out at 96.4 nM; in [4], 74.7 nM; in data set [5] it was 56.2 nM. The Ratio is 0.75 in data set [6] and 1.29 in data set [7]. The values for the selectivity ratio in [9], in data set [10] and in data set [11] were 130, 119 and 147, respectively. Also, the t1/2 in [12] amounted to 11 min; in data set [15], 47 min.

As for `CC(=O)O[C@H]1C[C@H]2[C@@H]([C@H](OC(C)=O)C[C@@H]3C[C@H](O)CC[C@@]32C)[C@@H]2CC[C@H]([C@H](C)CCCNCCCNc3ccnc4cc(Cl)ccc34)[C@@]12C`, the inhibition in data set [1] is 69.9%. Moreover, the IC50 was determined as 5180 nM in data set [2]; 12.8 nM in data set [3]; 9.3 nM in data set [4]; 11.9 nM in [5]; 1070 nM in [8]. Besides, the results for the IC90 in data set [3], in data set [4] and in data set [5] were 18.8 nM, 16.5 nM and 30.3 nM, respectively. Moreover, the values for the Ratio in data set [6] and in data set [7] were 1.84 and 1.14, respectively. The selectivity ratio in data set [9] came out at 84; in data set [10], 115; in data set [11], 90. Also, the t1/2 in data set [12] is 8 min. Moreover, the half-life in data set [13] was found to be 60 min.

In the case of `CC(=O)O[C@H]1C[C@H]2[C@@H]([C@H](OC(C)=O)C[C@@H]3C[C@H](N)CC[C@@]32C)[C@@H]2CC[C@H]([C@H](C)CCCN(CCCNc3ccnc4cc(Cl)ccc34)CCC[C@@H](C)[C@H]3CC[C@H]4[C@@H]5[C@H](OC(C)=O)C[C@@H]6C[C@H](N)CC[C@]6(C)[C@H]5C[C@H](OC(C)=O)[C@]34C)[C@@]12C`, the inhibition in data set [1] amounted to 92.8%. The IC50 was 630 nM in [2]; 218 nM in data set [3]; 245 nM in [4]; 297 nM in [5]; 2130 nM in data set [8]. In addition, the results for the IC90 in data set [3], in [4] and in data set [5] were 414 nM, 321 nM and 313 nM, respectively. Also, the Ratio in data set [6] is reported as 0.97; in data set [7], 1.29. The selectivity ratio came to 10 in [9], 9 in data set [10] and 7 in data set [11].
